Bounds are passed on as bounds.

A short description of data set [1]: SEC-coupled analytical light scattering. It counts as physicochemical, human. Particulars: for oligomeric state in solution / Mw/Mn / dimer fraction / Rg/Rh / approximate mass of higher-order oligomer: ALS; for oligomeric state in solution / Rh / Mn / Mw/Mn / Mw / dimer fraction / Rg / Rg/Rh: pH 8, 10°C; for Rh: hydrodynamic radius, ALS (DLS); for Rh / Mn / Mw / Rg: at least three independent measurements; for Rh / Mn / Mw/Mn / Mw / Rg / Rg/Rh: ± one standard deviation; for Mn: number-average molar mass; for Mn / Mw / Rg: ALS (SLS); for Mw/Mn: polydispersity; for Mw: weighted-average molar mass; for Rg: radius of gyration; for Rg/Rh: shape ratio. The procedure, abridged: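 His-tagged human BclXL (residues 1–233 or 1–200) was expressed in E. coli and purified by Ni-NTA then SEC. It was run at 10–50μM starting concentration in 50mM sodium phosphate, 100mM NaCl, 1mM EDTA, 5mM β-mercaptoethanol, pH 8.0, on Superdex 200 at 1ml/min and 10°C. Mw, Mn and Rg came from triple-angle SLS (Zimm fit); Rh came from DLS at 90° (Stokes-Einstein). n≥3, ±SD.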

The test system of data set [2] is BclXL_FL. The experiment in a line: Steady-state fluorescence. Particulars: BclXL_FL alone, 5μM; SSF, excitation 290nm, pH 8.0, 25 °C. Further details: species or system human.
For data set [3], the system named is BclXL_FL. As to the kind of experiment: DSC thermal stability of BclXL_FL. It counts as physicochemical, human. Conditions: BclXL_FL alone, 50mM Sodium phosphate, pH 8.0, 10–50μM protein, 40–120°C, 1°C/min, 3atm, repeated at least three times.
Data set [4] deals with BclXL_FL. As to the kind of experiment: TEM of negatively-stained BclXL_FL. Further details: species or system human. Conditions: 25μM BclXL_FL alone; 50mM Sodium phosphate, pH 8.0, negative staining. The procedure, abridged: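 Full-length His-tagged human BclXL (residues 1–233) was expressed in E. coli and purified by Ni-NTA and SEC. It was imaged at 25μM, alone or with a 10-molar excess of a 20-mer BH3 peptide, in 50mM sodium phosphate pH 8.0. Samples were negatively stained and viewed by TEM at 80kV and 105,000 magnification.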

Consider “BclXL_dTM: BclXL in which the TM domain is deleted (residues 1–200), human, with an N-terminal His-tag, expressed in Escherichia coli”, for which, in data set [1], the “oligomeric state in solution” value is “largely monomeric in solution” and the dimer fraction entry was “minor fraction”. Also, in data set [1] (Dimer), the Rh is 41 ± 3 Å, the Mn amounted to 54 ± 2 kD, the Mw/Mn stood at 1.00 ± 0.01 and the Mw was determined as 54 ± 2 kD. In data set [1] (Monomer), this substance registered a Rh of 33 ± 2 Å, a Mn of 28 ± 2 kD and a Mw/Mn of 1.00 ± 0.00.

With “BclXL_FL: Full-length BclXL (residues 1–233), human, with an N-terminal His-tag, expressed in Escherichia coli”, in the data set with BclXL_FL [2], the “intrinsic fluorescence relative to BclXL_dTM” value was “much higher than that observed for the BclXL_dTM construct”. Moreover, in data set [1], the “oligomeric state in solution” value is “predominantly associates into higher-order oligomers” and the dimer fraction result is given as “minor fraction”. In data set [1] (Dimer), this substance came in with a Rh of 47 ± 2 Å, a Mn of 61 ± 3 kD, a Mw/Mn of 1.01 ± 0.01 and a Mw of 62 ± 3 kD. In data set [1] (Monomer), this substance gave a Rh of 36 ± 1 Å, a Mn of 31 ± 1 kD and a Mw/Mn of 1.00 ± 0.01. Besides, in data set [1] (Multimer), the Rh is on record as 99 ± 2 Å, the Mn was 321 ± 25 kD, the Mw/Mn amounted to 1.14 ± 0.02 and the Rg worked out at 107 ± 4 Å. In data set [1] (Multimer), the Rg/Rh was found to be 1.10 ± 0.01 and the Mw came to 361 ± 26 kD. In data set [1] (Polymer), the Rh is 175 ± 6 Å, the Mn is listed as 3134 ± 147 kD, the Rg stood at 198 ± 8 Å and the Rg/Rh is given as 1.13 ± 0.02. The Mw in data set [1] (Polymer) is given as 3355 ± 188 kD. Besides, the “oligomer equilibrium on SEC re-analysis” value in data set [1] (SEC-resolved fractions re-analyzed on SEC column) is recorded as “reversible monomer-dimer-multimer-polymer equilibrium”. Moreover, the “approximate mass of higher-order oligomer” value in data set [1] (multimer) is reported as ~ 300 kD. The “approximate mass of higher-order oligomer” value in data set [1] (polymer) is given as ~ 3000 kD. For the same substance, the “melting temperature (Tm)” value in the data set with BclXL_FL [3] is above 120 °C. Besides, the TEM appearance entry in the data set with BclXL_FL [4] is “rod-like appearance in solution”.

Values taken from article PMC3268818 (Journal of Molecular Biology, 2011).
